Results: ChEMBL document CHEMBL3868629, “Discovery of novel N-phenyl 1,4-dihydropyridines with a dual mode of antimycobacterial activity” (Bioorg Med Chem Lett, 2016)

Experiments:
[1] = system: Mycobacterium tuberculosis; assay: Antitubercular activity against Mycobacterium tuberculosis H37Rv expressing GFP assessed as growth inhibition at 1 ug/ml measured after 7 days by fluorescence analysis relative to control; format: functional; conditions: 168 h, read-out: GI
In short: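 GFP-expressing H37Rv cultured in 7H9 with 10% OADC, 0.05% Tween 80 and 0.2% glycerol, sealed under an air-permeable membrane. Growth was read as fluorescence (excitation 485 nm, emission 528 nm) after seven days, in triplicate. Fluorescence tracks bacterial growth.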

[2] = target: ATP-dependent translocase ABCB1 (Homo sapiens, UniProt P08183); assay: Inhibition of human ABCB1 expressed in mouse T-lymphoma cells assessed as rhodamine-123 accumulation by measuring fluorescence activity ratio at 1 uM by flow cytometry relative to control; format: cell-based
ATP-dependent translocase ABCB1, sequence (P08183 whole entry, the tested form may be a part): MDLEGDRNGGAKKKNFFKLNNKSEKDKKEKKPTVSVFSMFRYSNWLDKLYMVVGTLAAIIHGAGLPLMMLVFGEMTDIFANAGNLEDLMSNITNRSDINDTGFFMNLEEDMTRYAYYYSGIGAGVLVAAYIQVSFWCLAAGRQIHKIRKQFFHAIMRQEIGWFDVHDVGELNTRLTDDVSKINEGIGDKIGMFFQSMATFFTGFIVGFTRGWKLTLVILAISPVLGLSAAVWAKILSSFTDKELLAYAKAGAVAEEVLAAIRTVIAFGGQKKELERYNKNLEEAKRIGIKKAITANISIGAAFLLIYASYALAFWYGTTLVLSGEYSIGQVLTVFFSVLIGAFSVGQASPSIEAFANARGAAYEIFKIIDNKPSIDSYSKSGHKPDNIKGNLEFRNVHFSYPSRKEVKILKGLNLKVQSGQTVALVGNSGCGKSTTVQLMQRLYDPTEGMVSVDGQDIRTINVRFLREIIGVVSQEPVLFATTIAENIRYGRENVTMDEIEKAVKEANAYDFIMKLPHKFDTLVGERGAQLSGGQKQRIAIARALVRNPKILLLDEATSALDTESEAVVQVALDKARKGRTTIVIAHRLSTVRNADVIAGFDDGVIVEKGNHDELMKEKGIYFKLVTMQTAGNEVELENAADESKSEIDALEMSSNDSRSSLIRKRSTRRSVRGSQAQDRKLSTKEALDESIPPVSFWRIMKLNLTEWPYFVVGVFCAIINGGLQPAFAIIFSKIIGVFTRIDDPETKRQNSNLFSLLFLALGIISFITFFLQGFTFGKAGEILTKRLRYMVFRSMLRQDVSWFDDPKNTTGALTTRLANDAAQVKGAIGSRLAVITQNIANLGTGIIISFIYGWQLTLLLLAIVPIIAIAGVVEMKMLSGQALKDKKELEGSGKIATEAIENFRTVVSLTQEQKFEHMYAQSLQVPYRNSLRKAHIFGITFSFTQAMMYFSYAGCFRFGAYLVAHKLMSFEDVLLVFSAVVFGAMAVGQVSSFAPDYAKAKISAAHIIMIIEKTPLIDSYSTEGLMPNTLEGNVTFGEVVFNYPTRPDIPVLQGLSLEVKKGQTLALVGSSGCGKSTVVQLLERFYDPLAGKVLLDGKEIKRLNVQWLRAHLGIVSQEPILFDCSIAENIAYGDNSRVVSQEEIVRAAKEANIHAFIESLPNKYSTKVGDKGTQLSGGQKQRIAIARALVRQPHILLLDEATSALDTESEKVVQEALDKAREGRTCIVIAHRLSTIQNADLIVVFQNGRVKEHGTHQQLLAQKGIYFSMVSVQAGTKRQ

[3] = target: T1, Multidrug efflux ATP-binding/permease protein Rv0194 (Mycobacterium tuberculosis (strain ATCC 25618 / H37Rv)) (UniProt O53645); assay: Inhibition of GFP-fused Mycobacterium tuberculosis H37Rv Rv0194 assessed as potentiation of ciprofloxacin-mediated antitubercular activity by measuring fold increase in ciprofloxacin growth inhibition at 0.3 ug/ml
T1 sequence (whole entry): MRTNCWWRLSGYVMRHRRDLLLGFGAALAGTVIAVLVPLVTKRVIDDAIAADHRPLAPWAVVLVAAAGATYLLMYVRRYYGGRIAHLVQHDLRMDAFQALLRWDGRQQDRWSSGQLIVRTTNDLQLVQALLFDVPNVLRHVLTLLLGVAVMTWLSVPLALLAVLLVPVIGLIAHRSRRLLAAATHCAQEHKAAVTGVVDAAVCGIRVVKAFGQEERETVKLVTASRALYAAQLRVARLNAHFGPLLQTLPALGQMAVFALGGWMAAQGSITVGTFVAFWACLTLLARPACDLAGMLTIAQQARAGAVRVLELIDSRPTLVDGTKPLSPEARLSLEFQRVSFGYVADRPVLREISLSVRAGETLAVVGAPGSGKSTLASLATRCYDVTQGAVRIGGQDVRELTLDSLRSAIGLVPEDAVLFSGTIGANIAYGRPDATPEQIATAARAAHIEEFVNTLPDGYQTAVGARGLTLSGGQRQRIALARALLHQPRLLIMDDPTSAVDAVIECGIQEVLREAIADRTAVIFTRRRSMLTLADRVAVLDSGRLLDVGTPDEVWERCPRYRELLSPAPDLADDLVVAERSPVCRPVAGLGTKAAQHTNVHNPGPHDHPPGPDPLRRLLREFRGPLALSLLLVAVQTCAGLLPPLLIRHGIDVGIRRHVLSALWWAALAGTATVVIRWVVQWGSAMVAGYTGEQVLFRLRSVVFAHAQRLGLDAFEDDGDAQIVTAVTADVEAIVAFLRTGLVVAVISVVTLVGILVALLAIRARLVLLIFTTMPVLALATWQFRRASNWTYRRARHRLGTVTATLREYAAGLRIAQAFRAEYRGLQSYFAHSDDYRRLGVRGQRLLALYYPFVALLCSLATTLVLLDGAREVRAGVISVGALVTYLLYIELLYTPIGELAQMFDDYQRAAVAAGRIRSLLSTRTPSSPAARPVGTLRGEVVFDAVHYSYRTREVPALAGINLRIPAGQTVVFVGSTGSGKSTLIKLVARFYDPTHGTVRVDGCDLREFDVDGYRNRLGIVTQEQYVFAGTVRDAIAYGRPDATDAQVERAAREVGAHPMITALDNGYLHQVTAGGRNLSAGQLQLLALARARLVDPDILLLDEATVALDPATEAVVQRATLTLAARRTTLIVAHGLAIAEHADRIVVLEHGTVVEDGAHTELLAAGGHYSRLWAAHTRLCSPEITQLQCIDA

[4] = target: T1, Multidrug efflux ATP-binding/permease protein Rv0194 (Mycobacterium tuberculosis (strain ATCC 25618 / H37Rv)); assay: Inhibition of GFP-fused Mycobacterium tuberculosis H37Rv Rv0194 assessed as potentiation of ciprofloxacin-mediated antitubercular activity by measuring ciprofloxacin growth inhibition at 0.3 ug/ml (reference value: 19%)
In short: (§1)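 The antitubercular drug at set concentrations was tested alone and combined with the test compound held at 0.3 µg/mL. The GFP-expressing H37Rv growth assay was used: 7H9 with 10% OADC, 0.05% Tween 80 and 0.2% glycerol, seven days of culture, fluorescence at 485/528 nm, triplicates.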

[5] = target: T1, Multidrug efflux ATP-binding/permease protein Rv0194 (Mycobacterium tuberculosis (strain ATCC 25618 / H37Rv)); assay: Inhibition of GFP-fused Mycobacterium tuberculosis H37Rv Rv0194 assessed as potentiation of clofazimine-mediated antitubercular activity by measuring clofazimine growth inhibition at 0.3 ug/ml (reference value: 39%); in short: as §1

With `CCOC(=O)C1=CN(c2ccccc2)C=C(C(=O)OCC)C1c1ccc(OC)cc1` the inhibition of growth at 1 µg/mL [1] was 25%.
In the case of `CCOC(=O)C1=CN(c2ccccc2)C=C(C(=O)OCC)C1c1ccccc1`, the inhibition of growth at 1 µg/mL [1] is reported as 57% and the Ratio [2] is reported as 4.3.
With `CCOC(=O)C1=CN(c2ccccc2)C=C(C(=O)OCC)C1c1cccc(OC)c1` the inhibition of growth at 1 µg/mL [1] was 61% and the Ratio [2] was 1.1.
Work on `NNC(=O)c1ccncc1` [ISONIAZID] yielded an inhibition of growth at 1 µg/mL [1] of 97%.
With `CCOC(=O)C1=CN(c2ccc(OC)cc2)C=C(C(=O)OCC)C1c1ccccc1` the inhibition of growth at 1 µg/mL [1] was 60% and the Ratio [2] was 3.9.
Work on `CCOC(=O)C1=CN(c2ccc(OC)cc2)C=C(C(=O)OCC)C1c1cccc(OC)c1` yielded an inhibition of growth at 1 µg/mL [1] of 41% and a Ratio [2] of 3.4.
In the case of `CCOC(=O)C1=CN(c2ccc(OC)cc2)C=C(C(=O)OCC)C1c1ccc(OC)c(OC)c1`, the inhibition of growth at 1 µg/mL [1] is reported as 60% and the Ratio [2] is reported as 5.2.
With `CCOC(=O)C1=CN(c2ccccc2)C=C(C(=O)OCC)C1c1ccc(OC)c(OC)c1` the fold change (FC) [3] was 2.5, the inhibition of growth at 1 µg/mL [1] was 30% and the Ratio [2] was 7.3. The growth inhibition (GI) [4] was 46% and the growth inhibition (GI) [5] was 60%.
`CCOC(=O)C1=CN(c2ccc(OC)cc2)C=C(C(=O)OCC)C1c1ccc(OC)cc1` was tested, and the inhibition of growth at 1 µg/mL [1] was 35% and the Ratio [2] was 1.2.
